Data set [1] in a line: Partition coefficient, P in n-octanol/phosphate buffer at pH 7.0.
Data set [2] can be described thus: Antioxidant spin trapping activity assessed as hydroxyl radical adducts formation by Fenton system. It counts as physicochemical. A digest of the protocol:
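Hydroxyl adducts: spin trap (40 mM, initial) with Fenton mix of FeSO4 (1 mM), EDTA (2 mM), H2O2 (0.2%); after 10 s diluted 1:1 with 300 mM phosphate buffer pH 7.4 containing 20 mM DTPA; ESR at sweep 80 G, modulation 0.21 G, microwave 20 mW, time constant 0.08 s, gain 2×10^4, 57 G/min.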

A short description of data set [3]: Antioxidant spin trapping activity assessed as alkoxyl radical adducts formation from ethanol. It is filed as physicochemical. The gist of the method: (§1)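 Alkoxyl adducts by nucleophilic addition: spin trap (1 M, init. conc., in methanol or ethanol) incubated 10 s with FeCl3 (2 mM in the alcohol), then stopped by 1:20 dilution with phosphate buffer (0.3 M, pH 7.4, 20 mM DTPA); ESR recorded at 9.7 GHz, sweep width 80 G.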

A short description of data set [4]: Antioxidant spin trapping activity assessed as carbon centered radical adduct formation from methanol. It counts as physicochemical. A digest of the protocol:
(§2)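 Fenton-type generation of alcohol-derived carbon radicals: spin trap (40 mM, init. conc.), FeSO4 (1 mM), EDTA (2 mM), H2O2 (0.2%) in methanol or ethanol/water; stopped after 10 s by 1:1 dilution with 300 mM phosphate buffer pH 7.4 containing 20 mM DTPA; ESR: sweep 80 G, modulation 0.21 G, 20 mW, gain 4×10^4, 57 G/min.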

Data set [5] in a line: Antioxidant spin trapping activity assessed as carbon centered radical adduct formation from ethanol. It is filed as physicochemical. A digest of the protocol: as §2
Data set [6] is described as follows: Antioxidant spin trapping activity assessed as carbon centered radical adduct formation from formate. It is filed as physicochemical. The gist of the method:
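CO2 anion radical adducts: spin trap (40 mM, init. conc.) with FeSO4 (1 mM), EDTA (2 mM), H2O2 (0.2%) in aqueous sodium formate (200 mM); reaction stopped after 10 s by 1:1 dilution into 300 mM phosphate buffer pH 7.4 with 20 mM DTPA, then ESR spectrum recorded (sweep width 80 G).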

Data set [7] is described as follows: Antioxidant spin trapping activity assessed as alkoxyl radical adducts formation from methanol. It is filed as physicochemical. A digest of the protocol:
as §1

The structures appear in SMILES notation.

As to `CCOC(=O)C1(C)CCC=[N+]1[O-]` (stereo unspecified), the P in data set [1] came to 0.15.
`CC1(C(N)=O)CCC=[N+]1[O-]` (stereo unspecified) came in with a P in data set [1] of 0.016.
With `CCCC1(C(N)=O)CCC=[N+]1[O-]` (stereo unspecified), the outcome in data set [2], in data set [3], in data set [4], in data set [5] and in data set [6] was Active. In addition, the P in data set [1] is 0.211.
Take `CCC1(C(N)=O)CCC=[N+]1[O-]` (stereo unspecified): the result in data set [2] and in data set [6] was Active. This compound also gave a P in data set [1] of 0.056.
Consider `CCCCCC1(C(N)=O)CCC=[N+]1[O-]` (stereo unspecified), for which the outcome in data set [2], in data set [3], in data set [4], in data set [5], in data set [6] and in data set [7] was Active. The P in data set [1] came to 2.72.
In the case of `CCCCC1(C(N)=O)CCC=[N+]1[O-]` (stereo unspecified), the result in data set [2] and in data set [6] was Active. The P in data set [1] is 0.668.

Values taken from ChEMBL document CHEMBL1140030, “Spin trapping experiments with different carbamoyl-substituted EMPO derivatives” (Bioorg Med Chem, 2008).
